What was measured:
SMMC-7721 = assay: Cytotoxicity against c-Met-dependent human SMMC7721 cells assessed as growth inhibition after 72 hrs by MTT assay; assay type: functional, cell-based; conditions: SMMC-7721, 72 h
Outline: (§1)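 Cells grown in MEM with 10% FBS. About 4×10³ cells/well were seeded and incubated 24 h at 37 °C, 5% CO₂, then exposed to compound for 72 h. MTT was added (terminal 5 µg/mL) for 4 h at 37 °C, and formazan was dissolved in DMSO. IC50 is the mean of three determinations.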

[1] = Cytotoxicity against c-Met-dependent human U87MG cells assessed as growth inhibition after 72 hrs by MTT assay; assay type: functional, cell-based, U-87MG ATCC; conditions: U-87 MG; outline: as §1
MKN-45 = assay: Cytotoxicity against c-Met-dependent human MKN45 cells assessed as growth inhibition after 72 hrs by MTT assay; conditions: MKN-45, 72 h
HT-29 = assay: Cytotoxicity against c-Met-dependent human HT-29 cells assessed as growth inhibition after 72 hrs by MTT assay; conditions: HT-29, 72 h
A549 = assay: Cytotoxicity against c-Met-dependent human A549 cells assessed as growth inhibition after 72 hrs by MTT assay; conditions: A549, 72 h
[2] = Cytotoxicity against c-Met-independent human H460 cells assessed as growth inhibition after 72 hrs by MTT assay; conditions: NCI-H460, 72 h
[3] = molecular target: T1, Hepatocyte growth factor receptor (Homo sapiens, UniProt P08581); assay: Inhibition of wild type GST-tagged c-Met kinase domain (1058 to 1365) (unknown origin) expressed in Sf9 cells by HTRF assay
[4] = molecular target: T1, Hepatocyte growth factor receptor; assay: Inhibition of c-Met (unknown origin)
Outline: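 HTRF kinase assay on plates precoated with 20 µg/mL poly(Glu,Tyr) 4:1. ATP (10 mM solution) in 50 mM HEPES pH 7.0 buffer with DTT, MgCl₂, MnCl₂ and 0.1% NaN₃. Compound in 1% DMSO; reaction started with purified kinase and run 30 min at 25 °C. Inhibition relative to enzyme and no-enzyme controls; IC50 from the inhibition curves.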

[5] = molecular target: Vascular endothelial growth factor receptor 2 (Homo sapiens, UniProt P35968); assay: Inhibition of VEGFR-2 (unknown origin)

Row | IC50 [3] | IC50 [4] | IC50 [5] | SMILES | IC50 (SMMC-7721) | IC50 [1] | IC50 (MKN-45) | IC50 (HT-29) | IC50 (A549) | IC50 [2]
1 |  |  |  | COc1cc2c(Oc3ccc(NC(=O)c4nn(-c5cccc(F)c5)c5ccccc5c4=O)cc3F)ccnc2cc1OCCCN1CCCCC1 | 2.02 µM | 2.46 µM | 0.14 µM | 1.88 µM | 0.11 µM | 0.91 µM
2 |  |  |  | COc1cc2c(Oc3ccc(NC(=O)c4nn(-c5c(Cl)cccc5Cl)c5ccccc5c4=O)cc3F)ccnc2cc1OCCCN1CCC(C)CC1 | 0.82 µM | 1.04 µM | 0.36 µM | 0.92 µM | 0.4 µM | 0.65 µM
3 |  |  |  | COc1cc2c(Oc3ccc(NC(=O)c4nn(-c5ccccc5C(F)(F)F)c5ccccc5c4=O)cc3F)ccnc2cc1OCCCN1CCOCC1 | 0.84 µM | 1.48 µM | 0.02 µM | 0.51 µM | 0.06 µM | 0.08 µM
4 |  |  |  | COc1cc2c(Oc3ccc(NC(=O)c4nn(-c5ccccc5F)c5ccccc5c4=O)cc3F)ccnc2cc1OCCCN1CCC(C)CC1 | 0.95 µM | 1.21 µM | 0.58 µM | 0.78 µM | 0.33 µM | 0.29 µM
5 |  |  |  | COc1cc2c(Oc3ccc(NC(=O)c4nn(-c5ccccc5C(F)(F)F)c5ccccc5c4=O)cc3F)ccnc2cc1OCCCN1CCCCC1 | 1.35 µM | 1.16 µM | 0.027 µM | 0.56 µM | 0.055 µM | 0.081 µM
6 |  |  |  | COc1cc2c(Oc3ccc(NC(=O)c4nn(-c5ccccc5Cl)c5cc(F)ccc5c4=O)cc3F)ccnc2cc1OCCCN1CCC(C)CC1 |  |  | 1.56 µM | 1.37 µM | 1.05 µM | 1.25 µM
7 |  |  |  | COc1cc2c(Oc3ccc(NC(=O)c4nn(-c5ccc(Br)cc5)c5ccccc5c4=O)cc3F)ccnc2cc1OCCCN1CCCCC1 | 0.84 µM | 1.6 µM | 0.45 µM | 1.14 µM | 0.53 µM | 0.4 µM
8 |  |  |  | COc1cc2c(Oc3ccc(NC(=O)c4nn(-c5ccc(C)cc5C)c5ccccc5c4=O)cc3F)ccnc2cc1OCCCN1CCCCC1 |  |  | 1.85 µM | 3.56 µM | 1.28 µM | 1.57 µM
9 |  |  |  | COc1cc2c(Oc3ccc(NC(=O)c4nn(-c5ccccc5Cl)c5ccccc5c4=O)cc3F)ccnc2cc1OCCCN1CCCCC1 | 0.42 µM | 0.49 µM | 0.05 µM | 0.26 µM | 0.043 µM | 0.073 µM
10 |  |  |  | COc1cc2c(Oc3ccc(NC(=O)c4nn(-c5ccccc5Br)c5ccccc5c4=O)cc3F)ccnc2cc1OCCCN1CCC(C)CC1 |  | 2.16 µM | 0.28 µM | 1.34 µM | 0.35 µM | 0.83 µM
11 | 0.0089 µM |  |  | COc1cc2c(Oc3ccc(-c4cnc(Cc5ccccc5)n(C)c4=O)cc3F)ccnc2cc1OCCCN1CCOCC1 |  |  |  |  |  | 
12 |  |  |  | COc1cc2c(Oc3ccc(NC(=O)c4nn(-c5cc(C)ccc5C)c5ccccc5c4=O)cc3F)ccnc2cc1OCCCN1CCCC1 |  | 2.47 µM | 0.42 µM | 3.05 µM | 1.15 µM | 2.03 µM
13 |  |  |  | COc1cc2c(Oc3ccc(NC(=O)c4nn(-c5ccc(Cl)cc5Cl)c5ccccc5c4=O)cc3F)ccnc2cc1OCCCN1CCCCC1 |  |  | 0.59 µM | 0.99 µM | 0.47 µM | 1.03 µM
14 |  |  |  | COc1cc2c(Oc3ccc(NC(=O)c4nn(-c5ccccc5)c5ccccc5c4=O)cc3F)ccnc2cc1OCCCN1CCOCC1 | 1.13 µM | 1.46 µM | 0.96 µM | 1.17 µM | 0.57 µM | 0.69 µM
15 |  |  |  | COc1cc2c(Oc3ccc(NC(=O)c4nn(-c5cccc(C(F)(F)F)c5)c5ccccc5c4=O)cc3F)ccnc2cc1OCCCN1CCCC1 | 0.63 µM | 0.85 µM | 0.19 µM | 0.78 µM | 0.3 µM | 1.04 µM
16 |  |  |  | COc1cc2c(Oc3ccc(NC(=O)c4nn(-c5ccccc5F)c5cc(F)ccc5c4=O)cc3F)ccnc2cc1OCCCN1CCOCC1 |  |  | 1.54 µM | 2.95 µM | 2.04 µM | 2.25 µM
17 |  |  |  | COc1cc2c(Oc3ccc(NC(=O)c4nn(-c5ccccc5F)c5cc(F)ccc5c4=O)cc3F)ccnc2cc1OCCCN1CCCCC1 |  |  | 2.79 µM | 5.07 µM | 3.27 µM | 3.28 µM
18 |  |  |  | COc1cc2c(Oc3ccc(NC(=O)c4nn(-c5ccc(C)cc5)c5ccccc5c4=O)cc3F)ccnc2cc1OCCCN1CCOCC1 |  | 1.97 µM | 0.68 µM | 3.2 µM | 1.1 µM | 2.1 µM

Row | IC50 [3] | IC50 [4] | IC50 [5] | SMILES | IC50 (SMMC-7721) | IC50 [1] | IC50 (MKN-45) | IC50 (HT-29) | IC50 (A549) | IC50 [2]
19 |  |  |  | COc1cc2c(Oc3ccc(NC(=O)c4nn(-c5ccccc5Cl)c5ccccc5c4=O)cc3F)ccnc2cc1OCCCN1CCOCC1 | 0.92 µM | 1.69 µM | 0.01 µM | 0.24 µM | 0.03 µM | 0.01 µM
20 |  |  |  | COc1cc2c(Oc3ccc(NC(=O)c4nn(-c5ccc(Cl)c(C(F)(F)F)c5)c5ccccc5c4=O)cc3F)ccnc2cc1OCCCN1CCC(C)CC1 | 0.37 µM | 0.54 µM | 0.14 µM | 0.49 µM | 0.24 µM | 0.11 µM
21 |  |  |  | COc1cc2c(Oc3ccc(NC(=O)c4nn(-c5cccc(C(F)(F)F)c5)c5ccccc5c4=O)cc3F)ccnc2cc1OCCCN1CCCCC1 | 0.33 µM | 1.62 µM | 0.27 µM | 0.56 µM | 0.31 µM | 1.03 µM
22 |  |  |  | COc1cc2c(Oc3ccc(NC(=O)c4nn(-c5ccc(F)cc5)c5ccccc5c4=O)cc3F)ccnc2cc1OCCCN1CCC(C)CC1 | 0.93 µM | 1.12 µM | 0.17 µM | 0.46 µM | 0.15 µM | 0.89 µM
23 |  |  |  | COc1cc2c(Oc3ccc(NC(=O)c4nn(-c5ccccc5OC(F)(F)F)c5ccccc5c4=O)cc3F)ccnc2cc1OCCCN1CCOCC1 |  | 1.04 µM | 0.76 µM | 1.12 µM | 0.48 µM | 0.62 µM
24 |  |  |  | COc1cc2c(Oc3ccc(NC(=O)c4nn(-c5cccc(C(F)(F)F)c5)c5ccccc5c4=O)cc3F)ccnc2cc1OCCCN1CCC(C)CC1 |  | 0.73 µM | 0.16 µM | 1.02 µM | 0.21 µM | 0.55 µM
25 |  |  |  | COc1cc2c(Oc3ccc(NC(=O)c4nn(-c5ccc(F)cc5Br)c5ccccc5c4=O)cc3F)ccnc2cc1OCCCN1CCCC1 |  |  | 1.72 µM | 2.91 µM | 1.03 µM | 3.65 µM
26 |  |  |  | COc1cc2c(Oc3ccc(NC(=O)c4nn(-c5ccc(F)c(F)c5)c5ccccc5c4=O)cc3F)ccnc2cc1OCCCN1CCCC1 | 0.59 µM | 1.06 µM | 0.35 µM | 1.12 µM | 0.26 µM | 0.64 µM
27 |  |  |  | COc1cc2c(Oc3ccc(NC(=O)c4nn(-c5c(Cl)cccc5Cl)c5ccccc5c4=O)cc3F)ccnc2cc1OCCCN1CCCC1 | 0.84 µM | 1.25 µM | 0.35 µM | 1.05 µM | 0.35 µM | 0.37 µM
28 |  |  |  | COc1cc2c(Oc3ccc(NC(=O)c4nn(-c5c(Cl)cccc5Cl)c5ccccc5c4=O)cc3F)ccnc2cc1OCCCN1CCCCC1 |  | 1.36 µM | 0.39 µM | 1.15 µM | 0.41 µM | 0.77 µM
29 |  |  |  | COc1cc2c(Oc3ccc(NC(=O)c4nn(-c5ccc(C)cc5)c5ccccc5c4=O)cc3F)ccnc2cc1OCCCN1CCC(C)CC1 |  |  | 1.22 µM | 2.85 µM | 1.05 µM | 1.99 µM
30 |  |  |  | COc1cc2c(Oc3ccc(NC(=O)c4nn(-c5cc(C)ccc5C)c5ccccc5c4=O)cc3F)ccnc2cc1OCCCN1CCOCC1 |  | 1.36 µM | 0.03 µM | 1.15 µM | 0.75 µM | 0.59 µM
31 |  |  |  | COc1cc2c(Oc3ccc(NC(=O)c4nn(-c5ccccc5Cl)c5cc(F)ccc5c4=O)cc3F)ccnc2cc1OCCCN1CCCCC1 |  |  | 1.62 µM | 2.47 µM | 1.82 µM | 1.51 µM
32 |  |  |  | COc1cc2c(Oc3ccc(NC(=O)c4nn(-c5ccc(Cl)cc5)c5ccccc5c4=O)cc3F)ccnc2cc1OCCCN1CCCCC1 | 0.33 µM | 1.62 µM | 0.23 µM | 2.12 µM | 0.2 µM | 0.64 µM
33 |  | 0.0049 µM |  | COc1cc2c(Oc3ccc(-c4cnc(Nc5ccccc5)n(C)c4=O)cc3F)ccnc2cc1OCCCN1CCOCC1 |  |  |  |  |  | 
34 |  |  | 0.03 µM | COc1cc2c(Oc3ccc(NC(=O)N4CCN(c5ccccc5)C4=O)cc3F)ccnc2cc1OCCCN1CCOCC1 |  |  |  |  |  | 
35 |  |  |  | COc1cc2c(Oc3ccc(NC(=O)c4nn(-c5cc(C(F)(F)F)ccc5Cl)c5ccccc5c4=O)cc3F)ccnc2cc1OCCCN1CCCC1 |  | 1.42 µM | 0.17 µM | 1.12 µM | 0.2 µM | 0.61 µM

Source: ChEMBL document CHEMBL2385045, “Discovery of novel 4-(2-fluorophenoxy)quinoline derivatives bearing 4-oxo-1,4-dihydrocinnoline-3-carboxamide moiety as c-Met kinase inhibitors” (Bioorg Med Chem, 2013)
